Reference: paper PMC7667462 (Journal of medicinal chemistry, 2019)
“Also recorded” adds a separate entry of the source.

Assays:
[1] = molecular target: Clk (Cdc-like kinase) 2; conditions: cited from earlier work
[2] = molecular target: CK2α2β2 holoenzyme (Homo sapiens, UniProt P68400); assay: CK2 radiometric kinase assay, holoenzyme versus CK2α; assay type: biochemical; conditions: CK2β-independent peptide substrate
In short: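 Radiometric CK2 assay comparing isolated human recombinant CK2α with the CK2α₂β₂ holoenzyme across increasing test compound concentrations, using a CK2β-independent peptide substrate. ATP was 100 μM unless stated otherwise.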

[3] = molecular target: pim-1 (Homo sapiens, UniProt P11309); assay: kinase selectivity profiling, residual kinase activity; assay type: biochemical; conditions: read-out: % inhibition of pim-1
Sequence of pim-1 (P11309 whole entry): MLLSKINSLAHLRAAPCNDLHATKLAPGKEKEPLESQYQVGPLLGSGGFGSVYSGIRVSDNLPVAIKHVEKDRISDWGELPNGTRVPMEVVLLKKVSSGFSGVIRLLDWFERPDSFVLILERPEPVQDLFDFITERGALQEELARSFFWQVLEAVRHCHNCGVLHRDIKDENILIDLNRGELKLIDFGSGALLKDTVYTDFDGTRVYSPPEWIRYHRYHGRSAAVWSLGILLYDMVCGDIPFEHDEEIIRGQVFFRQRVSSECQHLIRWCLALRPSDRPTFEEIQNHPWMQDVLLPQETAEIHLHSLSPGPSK
In short: (§1)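 The test compound was profiled against a panel of 44 human kinases, with ATP set to the Km of each kinase. Remaining activity was read as % inhibition of each kinase.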

[4] = molecular target: EphA4 (Homo sapiens, UniProt P54764); assay: as above; assay type: biochemical; conditions: read-out: % inhibition of EphA4
Sequence of EphA4 (P54764 20-986): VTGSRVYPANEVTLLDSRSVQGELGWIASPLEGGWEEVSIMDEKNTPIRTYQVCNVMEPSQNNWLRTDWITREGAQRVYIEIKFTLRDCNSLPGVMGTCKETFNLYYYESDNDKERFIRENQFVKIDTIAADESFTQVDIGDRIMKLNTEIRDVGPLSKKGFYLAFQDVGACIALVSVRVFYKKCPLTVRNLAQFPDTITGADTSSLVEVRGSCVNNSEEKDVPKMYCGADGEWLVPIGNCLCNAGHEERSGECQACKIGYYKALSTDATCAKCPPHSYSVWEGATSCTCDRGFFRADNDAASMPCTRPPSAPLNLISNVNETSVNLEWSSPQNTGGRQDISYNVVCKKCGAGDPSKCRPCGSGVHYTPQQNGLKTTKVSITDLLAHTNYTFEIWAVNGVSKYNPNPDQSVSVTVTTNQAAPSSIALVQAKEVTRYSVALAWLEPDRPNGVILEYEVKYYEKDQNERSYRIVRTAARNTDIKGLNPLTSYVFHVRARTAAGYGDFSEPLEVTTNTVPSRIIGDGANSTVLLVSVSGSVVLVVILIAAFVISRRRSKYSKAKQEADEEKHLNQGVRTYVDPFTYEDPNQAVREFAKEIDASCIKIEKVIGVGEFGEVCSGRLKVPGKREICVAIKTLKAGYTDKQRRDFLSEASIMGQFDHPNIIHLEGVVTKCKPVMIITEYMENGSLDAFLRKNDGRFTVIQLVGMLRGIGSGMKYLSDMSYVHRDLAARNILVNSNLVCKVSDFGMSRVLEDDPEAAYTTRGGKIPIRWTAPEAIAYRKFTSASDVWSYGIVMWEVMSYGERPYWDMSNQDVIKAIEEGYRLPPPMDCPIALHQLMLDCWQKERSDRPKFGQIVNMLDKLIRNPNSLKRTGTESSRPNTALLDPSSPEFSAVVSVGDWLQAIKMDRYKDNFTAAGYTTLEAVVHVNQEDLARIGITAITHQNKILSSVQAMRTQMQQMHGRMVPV
In short: as §1

[5] = molecular target: T1, CK2α (Homo sapiens, UniProt P68400); assay: as above; assay type: biochemical; conditions: compound at 50 μM
T1 sequence (P68400 whole entry): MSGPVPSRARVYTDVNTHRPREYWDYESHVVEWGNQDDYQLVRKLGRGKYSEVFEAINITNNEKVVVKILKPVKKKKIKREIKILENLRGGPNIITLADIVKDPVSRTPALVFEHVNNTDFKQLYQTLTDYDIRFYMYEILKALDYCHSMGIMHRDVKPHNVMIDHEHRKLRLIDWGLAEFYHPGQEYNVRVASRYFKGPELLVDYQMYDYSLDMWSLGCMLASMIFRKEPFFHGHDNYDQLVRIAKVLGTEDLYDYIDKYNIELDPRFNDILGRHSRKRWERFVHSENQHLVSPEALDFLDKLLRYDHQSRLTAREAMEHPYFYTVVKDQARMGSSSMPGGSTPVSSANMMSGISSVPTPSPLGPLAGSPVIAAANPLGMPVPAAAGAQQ
In short: as §1

[6] = molecular target: T1, CK2α; assay: CK2 radiometric kinase assay; assay type: biochemical; conditions: compared with compound 2
[7] = molecular target: T1, CK2α; assay: NMR Saturation Transfer Difference; assay type: binding; conditions: compound 500 μM, CK2α 5 μM
[8] = water solubility; assay type: physicochemical; conditions: qualitative, relative to the other compounds of the series
[9] = molecular target: T2, CK2α^1–335 (Homo sapiens, UniProt P68400); assay: native mass spectrometry binding and competition; conditions: 10 μM CK2α; for binding stoichiometry to CK2α by native mass spectrometry: 100 μM IP6 or 10–40 μM 6, 5% DMSO
T2 sequence (P68400 1-335): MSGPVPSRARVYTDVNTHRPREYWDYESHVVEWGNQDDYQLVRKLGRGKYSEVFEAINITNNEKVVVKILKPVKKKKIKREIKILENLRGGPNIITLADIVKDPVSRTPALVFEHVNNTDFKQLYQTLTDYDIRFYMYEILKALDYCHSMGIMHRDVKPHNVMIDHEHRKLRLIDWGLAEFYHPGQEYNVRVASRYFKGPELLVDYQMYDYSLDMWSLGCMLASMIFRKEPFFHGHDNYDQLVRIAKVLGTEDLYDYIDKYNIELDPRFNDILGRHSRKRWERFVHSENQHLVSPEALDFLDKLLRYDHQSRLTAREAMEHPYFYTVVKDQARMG

[10] = molecular target: T3, MLCK (MLCK2) (Homo sapiens, UniProt Q32MK0); assay: kinase selectivity profiling, residual kinase activity; assay type: biochemical; conditions: read-out: % inhibition of MLCK
T3 sequence (Q32MK0 1-819): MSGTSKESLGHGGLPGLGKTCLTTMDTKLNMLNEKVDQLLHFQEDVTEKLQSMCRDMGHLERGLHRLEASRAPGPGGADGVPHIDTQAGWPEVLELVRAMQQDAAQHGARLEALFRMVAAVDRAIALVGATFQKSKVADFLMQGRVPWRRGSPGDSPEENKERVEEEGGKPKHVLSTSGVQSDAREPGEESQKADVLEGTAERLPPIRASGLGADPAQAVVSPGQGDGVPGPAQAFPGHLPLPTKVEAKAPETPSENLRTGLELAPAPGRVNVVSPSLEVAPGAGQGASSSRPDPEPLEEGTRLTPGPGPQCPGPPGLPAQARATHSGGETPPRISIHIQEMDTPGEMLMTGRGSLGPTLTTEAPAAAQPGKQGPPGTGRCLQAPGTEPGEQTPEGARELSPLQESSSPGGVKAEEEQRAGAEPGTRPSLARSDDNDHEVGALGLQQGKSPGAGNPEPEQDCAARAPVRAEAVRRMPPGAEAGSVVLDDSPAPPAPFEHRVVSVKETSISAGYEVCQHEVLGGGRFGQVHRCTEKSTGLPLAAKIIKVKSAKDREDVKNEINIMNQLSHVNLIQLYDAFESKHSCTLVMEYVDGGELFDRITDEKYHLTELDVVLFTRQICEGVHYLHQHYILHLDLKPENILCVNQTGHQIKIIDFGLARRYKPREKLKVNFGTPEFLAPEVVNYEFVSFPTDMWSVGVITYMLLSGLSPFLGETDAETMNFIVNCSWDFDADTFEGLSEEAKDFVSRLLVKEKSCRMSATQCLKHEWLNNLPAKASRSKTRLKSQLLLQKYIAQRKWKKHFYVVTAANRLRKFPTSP
In short: as §1

[11] = molecular target: Clk4 (Homo sapiens, UniProt Q9HAZ1); assay: as above; assay type: biochemical; conditions: read-out: % inhibition of Clk4
Sequence of Clk4 (Q9HAZ1 whole entry): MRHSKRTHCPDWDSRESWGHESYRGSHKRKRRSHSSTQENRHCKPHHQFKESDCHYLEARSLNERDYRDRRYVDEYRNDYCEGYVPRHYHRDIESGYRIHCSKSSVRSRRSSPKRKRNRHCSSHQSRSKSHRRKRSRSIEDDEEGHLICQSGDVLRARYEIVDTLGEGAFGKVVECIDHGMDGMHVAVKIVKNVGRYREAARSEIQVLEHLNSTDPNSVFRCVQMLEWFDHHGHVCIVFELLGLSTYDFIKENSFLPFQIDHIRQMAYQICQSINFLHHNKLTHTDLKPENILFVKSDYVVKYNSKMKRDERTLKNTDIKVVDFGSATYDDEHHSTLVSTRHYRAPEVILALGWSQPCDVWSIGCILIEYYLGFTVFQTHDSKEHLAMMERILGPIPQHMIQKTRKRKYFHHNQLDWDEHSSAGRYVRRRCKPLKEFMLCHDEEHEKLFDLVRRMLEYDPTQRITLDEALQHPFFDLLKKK
In short: as §1

[12] = molecular target: Clk2 (Homo sapiens, UniProt P49760); assay: as above; assay type: biochemical; conditions: read-out: % inhibition of Clk2
Sequence of Clk2 (P49760 whole entry): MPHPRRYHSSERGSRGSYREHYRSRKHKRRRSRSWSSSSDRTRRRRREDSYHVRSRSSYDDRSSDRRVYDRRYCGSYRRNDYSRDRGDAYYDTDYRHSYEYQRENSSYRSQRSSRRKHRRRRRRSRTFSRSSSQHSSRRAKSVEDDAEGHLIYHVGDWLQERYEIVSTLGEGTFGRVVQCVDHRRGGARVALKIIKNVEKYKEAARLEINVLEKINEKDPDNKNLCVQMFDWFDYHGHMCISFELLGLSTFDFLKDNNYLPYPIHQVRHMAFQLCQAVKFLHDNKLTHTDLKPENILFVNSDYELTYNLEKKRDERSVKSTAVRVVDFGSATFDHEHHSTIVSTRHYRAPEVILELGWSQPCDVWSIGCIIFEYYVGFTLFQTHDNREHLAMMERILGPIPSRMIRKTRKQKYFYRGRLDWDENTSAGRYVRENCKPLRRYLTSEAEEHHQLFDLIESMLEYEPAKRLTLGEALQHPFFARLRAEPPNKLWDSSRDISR
In short: as §1

[13] = molecular target: GSK3β (Homo sapiens, UniProt P49841); assay: as above; assay type: biochemical; conditions: read-out: % inhibition of GSK3β
Sequence of GSK3β (P49841 whole entry): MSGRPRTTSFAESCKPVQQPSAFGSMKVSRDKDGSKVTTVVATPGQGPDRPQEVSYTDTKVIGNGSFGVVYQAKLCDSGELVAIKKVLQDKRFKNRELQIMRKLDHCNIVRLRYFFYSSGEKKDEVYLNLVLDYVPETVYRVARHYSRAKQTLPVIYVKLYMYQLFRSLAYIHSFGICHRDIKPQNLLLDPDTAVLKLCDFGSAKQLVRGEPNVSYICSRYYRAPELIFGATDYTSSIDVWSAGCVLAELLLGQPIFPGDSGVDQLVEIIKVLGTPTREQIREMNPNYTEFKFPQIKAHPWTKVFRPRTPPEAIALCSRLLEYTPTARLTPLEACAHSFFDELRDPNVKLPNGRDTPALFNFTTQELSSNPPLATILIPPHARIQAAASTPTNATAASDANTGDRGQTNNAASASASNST
In short: as §1

[14] = molecular target: Dyrk1A (Homo sapiens, UniProt Q13627); assay: as above; assay type: biochemical; conditions: read-out: % inhibition of Dyrk1A
In short: as §1

[15] = molecular target: T4, ACVR1 (ALK2) (Homo sapiens, UniProt Q04771); assay: as above; assay type: biochemical; conditions: read-out: % inhibition of ACVR1
T4 sequence (Q04771 21-509): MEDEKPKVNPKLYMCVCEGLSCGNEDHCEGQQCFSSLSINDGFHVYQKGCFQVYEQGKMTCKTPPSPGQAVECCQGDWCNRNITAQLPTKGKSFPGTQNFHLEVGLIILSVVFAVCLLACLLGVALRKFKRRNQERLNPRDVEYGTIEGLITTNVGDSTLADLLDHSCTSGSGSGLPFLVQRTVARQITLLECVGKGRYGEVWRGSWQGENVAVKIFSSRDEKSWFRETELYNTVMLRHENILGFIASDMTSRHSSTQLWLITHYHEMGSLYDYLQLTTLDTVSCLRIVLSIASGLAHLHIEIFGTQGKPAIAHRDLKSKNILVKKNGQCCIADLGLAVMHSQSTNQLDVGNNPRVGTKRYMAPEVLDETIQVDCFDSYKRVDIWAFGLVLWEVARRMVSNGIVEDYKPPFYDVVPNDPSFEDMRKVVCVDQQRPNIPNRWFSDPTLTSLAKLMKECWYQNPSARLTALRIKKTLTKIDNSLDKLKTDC
In short: as §1

Sequence of CK2α2β2 holoenzyme (P68400 whole entry): as the sequence (P68400 whole entry) above
Sequence of CK2α2β2 holoenzyme (P67870 whole entry partner): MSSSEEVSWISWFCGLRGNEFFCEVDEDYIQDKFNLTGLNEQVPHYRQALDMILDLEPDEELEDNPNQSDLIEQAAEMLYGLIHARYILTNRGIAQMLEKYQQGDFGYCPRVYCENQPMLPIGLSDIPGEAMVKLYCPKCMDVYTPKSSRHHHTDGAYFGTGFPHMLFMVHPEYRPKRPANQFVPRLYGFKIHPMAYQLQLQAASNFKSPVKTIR

**Q.** Which IC50 [1] does the source give for `O=C(O)c1ccc2c(c1)nc(Nc1cccc(Cl)c1)c1ccncc12` [CX-4945, 5-(3-chlorophenylamino)benzo[c][2,6]naphthyridine-8-carboxylic acid] here?
**A.** Its IC50 is 4 nM.

**Q.** Which “inhibition of CK2α2β2 holoenzyme compared with CK2α” value [2] does the source give for `O=C(O)c1cccc(Nc2nc(-c3cccc([N+](=O)[O-])c3)cs2)c1` [Compound 1, 3-((4-(3-nitrophenyl)thiazol-2-yl)amino)benzoic acid] here?
**A.** The value was “inhibited to the same extent”.

**Q.** Which inhibition at 50 µM [3] does the source give for `O=C(O)c1ccc(Nc2nc(-c3cccc([N+](=O)[O-])c3)cs2)cc1` [Compound 2, 4-((4-(3-nitrophenyl)thiazol-2-yl)amino)benzoic acid] here?
**A.** Its inhibition at 50 µM is 54%.

**Q.** What about the inhibition at 50 µM [4] of the same compound?
**A.** The inhibition at 50 µM was 55%.

**Q.** And the “inhibition of CK2α” value [5]?
**A.** The value was “full inhibition”.

**Q.** With `O=[N+]([O-])c1cccc(-c2csc(Nc3ccccc3)n2)c1` [Compound 3, [4-(3-Nitro-phenyl)-thiazol-2-yl]-phenyl-amine] as the compound, how does the “CK2α inhibitory activity, in words (SAR)” value [6] read?
**A.** The value was “significant loss of activity”.

**Q.** For `COC(=O)c1ccc(Nc2nc(-c3cccc([N+](=O)[O-])c3)cs2)cc1` [Compound 4, 4-[4-(3-Nitro-phenyl)-thiazol-2-ylamino]-benzoic acid methyl ester], which “CK2α inhibitory activity, in words (SAR)” value [6] is on record?
**A.** Its value is “significant loss of activity”.

**Q.** For `O=C(O)c1ccc(Nc2nccs2)cc1` [Compound 5, 4-(Thiazol-2-ylamino)-benzoic acid], which “CK2α inhibitory activity, in words (SAR)” value [6] is on record?
**A.** The value was “complete lack of activity”.

**Q.** What does the source list for `O=C(O)c1ccc(Nc2nc(-c3ccccc3)cs2)cc1` [Compound 6, 4-(4-Phenyl-thiazol-2-ylamino)-benzoic acid]?
**A.** STD NMR competition with AMP-PNP for binding to CK2α ([7]; AMP-PNP 500 μM): AMP-PNP was not able to bind to CK2α in the presence of 2-aminothiazole 6; STD NMR competition with CX-4945 for binding to CK2α ([7]; CX-4945 100 μM): did not bind to the same site as CX-4945; water solubility [8]: superior water solubility; also recorded: relatively good solubility in water; binding stoichiometry to CK2α by native mass spectrometry [9]: various stoichiometries; native MS competition with IP6 for binding to CK2α ([9]; 10 μM compound, 100 μM IP6): competitive ligand of IP6

**Q.** Which results are given for `O=C(O)c1ccc(Nc2nc(-c3cccc(Br)c3)cs2)cc1` [Compound 7, 4-[4-(3-Bromo-phenyl)-thiazol-2-ylamino]-benzoic acid]?
**A.** inhibition at 50 µM [10]: 61%; inhibition at 50 µM [11]: 61%; inhibition at 50 µM [12]: ~30%; inhibition at 50 µM [13]: 71%; inhibition at 50 µM [14]: ~30%; inhibition at 50 µM [4]: 73%; inhibition at 50 µM [15]: 66%

**Q.** With `O=C(O)c1ccc(Nc2nc(-c3ccccn3)cs2)cc1` [Compound 9, 4-(4-Pyridin-2-yl-thiazol-2-ylamino)-benzoic acid] as the compound, how does the water solubility [8] read?
**A.** The water solubility was “superior water solubility; also recorded: relatively good solubility in water”.

**Q.** For `O=P(O)(O)OC1C(OP(=O)(O)O)C(OP(=O)(O)O)C(OP(=O)(O)O)C(OP(=O)(O)O)C1OP(=O)(O)O` (stereo not shown) [IP6, inositol hexakisphosphate, reference compound], which “binding stoichiometry to CK2α by native mass spectrometry” value [9] is on record?
**A.** The value was 1:1 and 1:2 stoichiometry.
